According to ChEMBL document CHEMBL1177650, “Synthesis, structural elucidation and in vitro antiparasitic activity against Trypanosoma cruzi and Leishmania chagasi parasites of novel tetrahydro-1-benzazepine derivatives” (Bioorg Med Chem, 2010):

Experiments:
[1] = Cytotoxicity against african green monkey Vero cells after 72 hrs by MTT assay; format: cell-based; conditions: chlorocebus sabaeus
Summary of the method: (§1)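 Vero or transformed THP-1 cells incubated with compound (0.3–300 μM) 72 h at 37 °C, 5% CO2; untreated controls. MTT read-out, formazan OD at 580 nm; % cytotoxicity = 100 × (OD control − OD treated)/OD control. CC50/CC90 by sigmoidal regression; triplicates, repeated twice. DMSO stocks 100× concentrated, diluted in medium.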

Trypanosoma cruzi [2] = test: Antitrypanosomal activity against Trypanosoma cruzi 320I01 epimastigotes after 72 hrs by haemocytometry; format: functional, organism-based; conditions: 320I01, 72 h
Summary of the method: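 Late-phase T. cruzi epimastigotes cultured in LIT medium with hiFCS at 28 °C; threefold serial dilutions (0.3–100 μM) for 72 h at 28 °C, untreated controls. Parasites counted in a haemocytometer; IC50/IC90 by sigmoidal regression; each concentration in triplicate, two experiments.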

[3] = Selectivity index, CC50 for african green monkey Vero cells to IC50 for Trypanosoma cruzi 320I01 epimastigote; format: functional
Summary of the method: (§2)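 Selectivity index computed as CC50 in Vero cells divided by IC50 against the T. cruzi stage named in the line.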

Trypanosoma cruzi [4] = test: Antitrypanosomal activity against Trypanosoma cruzi 320I01 amastigotes infected in african green monkey Vero cells after 5 days by Giemsa staining; format: functional, organism-based; conditions: 320I01, Vero, 120 h
Summary of the method: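 Vero cells (RPMI, 5% hiSBF, 37 °C, 5% CO2) infected 24 h with tissue-derived T. cruzi trypomastigotes at parasite:cell 10:1. Compound dilutions (top 100 μM) applied 5 days at 37 °C, 5% CO2, medium changed once at day 3. Infected cells scored per 300 cells on methanol-fixed Giemsa preparations; IC50/IC90 by sigmoidal regression; triplicates, two experiments.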

[5] = Selectivity index, CC50 for african green monkey Vero cells to IC50 for Trypanosoma cruzi 320I01 amastigotes; format: functional; summary of the method: as §2
Leishmania chagasi [6] = test: Antileishmanial activity against Leishmania chagasi MHOM/BR/74/PP75 promastigotes after 72 hrs by haemocytometry; format: functional, organism-based; conditions: MHOM/BR/74/PP75, 72 h
Summary of the method: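 Late-phase L. chagasi promastigotes, grown at 28 °C in RPMI 1640 with hemin, HEPES and 10% hiSBF, exposed to threefold serial dilutions (0.3–100 μM) for 72 h at 28 °C; untreated controls. Growth inhibition from haemocytometer counts; IC50/IC90 by sigmoidal regression; triplicates, repeated twice.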

[7] = Cytotoxicity against human THP1 cells after 72 hrs by MTT assay; format: cell-based; conditions: THP-1 cells; summary of the method: as §1
[8] = Selectivity index, CC50 for human THP1 cells to IC50 for Leishmania chagasi MHOM/BR/74/PP75 promastigotes; format: functional, THP-1
Summary of the method: (§3)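 Selectivity index computed as CC50 in THP-1 cells divided by IC50 against the L. chagasi stage named in the line.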

Leishmania chagasi [9] = test: Antileishmanial activity against Leishmania chagasi MHOM/BR/74/PP75 amastigotes infected in human THP1 cells after 5 days by Giemsa staining; format: functional, organism-based; conditions: MHOM/BR/74/PP75, THP-1, 120 h
Summary of the method: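 THP-1 cells (RPMI, 5% hiSBF, 37 °C, 5% CO2) transformed, then infected 24 h with late-phase L. chagasi promastigotes at parasite:cell 10:1. Treated with compound dilutions (top 100 μM) 5 days at 37 °C, 5% CO2, medium changed once after 3 days. Infected cells counted per 300 cells on methanol-fixed Giemsa slides; IC50/IC90 by sigmoidal regression; triplicates, repeated twice.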

[10] = Selectivity index, CC50 for human THP1 cells to IC50 for Leishmania chagasi MHOM/BR/74/PP75 amastigotes; format: functional, THP-1; summary of the method: as §3

Row | IC50 (Trypanosoma cruzi [2]) [µM] | IC90 (Trypanosoma cruzi [2]) [µM] | IC50 (Trypanosoma cruzi [4]) [µM] | IC90 (Trypanosoma cruzi [4]) [µM] | IC50 (Leishmania chagasi [6]) [µM] | IC90 (Leishmania chagasi [6]) [µM] | IC50 (Leishmania chagasi [9]) [µM] | IC90 (Leishmania chagasi [9]) [µM] | SMILES | CC50 at 72 h [1] [µM] | CC90 at 72 h [1] [µM] | Selectivity Index [3] | Selectivity Index [5] | CC50 at 72 h [7] [µM] | CC90 at 72 h [7] [µM] | Selectivity Index [8] | Selectivity Index [10]
1 | 9 | 35.3 | > 100 | > 100 | 40.1 | 55.4 | > 100 | > 100 | Clc1ccc2c(c1)C[C@H]1C[C@@H](c3ccccc3)N2O1 (relative stereo) | > 300 | > 300 | >33 | >3 | > 300 | > 300 | >7 | >3
2 | 34.2 | 89.4 | 45.4 | 66.8 | 38.3 | 67.5 | > 100 | > 100 | Clc1ccc([C@@H]2C[C@@H]3Cc4ccccc4N2O3)cc1 (relative stereo) | > 300 | > 300 | >8 | >6 | > 300 | > 300 | >7 | >3
3 | 15 | > 100 | > 100 | > 100 | 33.2 | 50.1 | > 100 | > 100 | Clc1ccc([C@@H]2C[C@@H]3Cc4cc(Cl)ccc4N2O3)cc1 (relative stereo) | > 300 | > 300 | >20 | >3 | > 300 | > 300 | >9 | >3
4 | 30.1 | > 100 | 60.6 | > 95.4 | 32.5 | 42.2 | > 95.4 | > 95.4 | Clc1ccc2c(c1)C[C@H]1C[C@@H](c3ccc(Br)cc3)N2O1 (relative stereo) | > 300 | > 287 | >10 | >4 | 236 | > 287 | 7.24 | >2
5 | 35.4 | 85.8 | 40.2 | 104 | 35.2 | 41.8 | > 100 | > 100 | Fc1ccc2c(c1)C[C@H]1C[C@@H](c3ccc(Cl)cc3)N2O1 (relative stereo) | > 300 | > 300 | >8 | >7 | > 300 | > 300 | >8 | >3

More lines, now with the values behind:

Row | SMILES | IC50 (Trypanosoma cruzi [2]) [µM] | IC90 (Trypanosoma cruzi [2]) [µM] | IC50 (Trypanosoma cruzi [4]) [µM] | IC90 (Trypanosoma cruzi [4]) [µM] | IC50 (Leishmania chagasi [6]) [µM] | IC90 (Leishmania chagasi [6]) [µM] | IC50 (Leishmania chagasi [9]) [µM] | IC90 (Leishmania chagasi [9]) [µM] | CC50 at 72 h [1] [µM] | CC90 at 72 h [1] [µM] | Selectivity Index [3] | Selectivity Index [5] | CC50 at 72 h [7] [µM] | CC90 at 72 h [7] [µM] | Selectivity Index [8] | Selectivity Index [10]
6 | Clc1ccccc1[C@@H]1C[C@@H]2Cc3ccccc3N1O2 (relative stereo) | 19.4 | 57.8 | > 100 | > 100 | 25.1 | > 100 | > 100 | > 100 | 111 | > 300 | 5.71 | >1 | 110 | 211 | 4.37 | >1
7 | Cc1cccc([C@@H]2C[C@@H]3Cc4ccccc4N2O3)c1 (relative stereo) | 76.7 | > 100 | > 100 | > 100 | 52 | > 100 | > 100 | > 100 | > 300 | > 300 | >4 | >3 | > 300 | > 300 | >5 | >3
8 | Fc1ccc2c(c1)C[C@H]1C[C@@H](c3ccccc3)N2O1 (relative stereo) | 7.68 | 54.1 | > 100 | > 100 | 47.6 | > 100 | > 100 | > 100 | > 300 | > 300 | >39 | >3 | > 300 | > 300 | >6 | >3
9 | Clc1cccc([C@@H]2C[C@@H]3Cc4ccccc4N2O3)c1 (relative stereo) | 45.8 | > 100 | > 100 | > 100 | 49.1 | 70.7 | > 100 | > 100 | > 300 | > 300 | >6 | >3 | 134 | > 300 | 2.73 | >1
10 | Cc1ccc2c(c1)C[C@H]1C[C@@H](c3ccccc3Cl)N2O1 (relative stereo) | 14.3 | 30.4 | 51.9 | > 100 | 41.7 | 49.5 | > 100 | > 100 | 50.2 | > 300 | 3.51 | 0.96 | 66.8 | 109 | 1.6 | >0.66
11 | Clc1ccc2c(c1)C[C@H]1C[C@@H](c3ccccc3Cl)N2O1 (relative stereo) | 17.6 | 43.9 | > 100 | > 100 | 51.3 | > 100 | > 100 | > 100 | 109 | > 300 | 6.17 | >1 | > 300 | > 300 | >5 | >3
12 | Fc1ccccc1[C@@H]1C[C@@H]2Cc3ccccc3N1O2 (relative stereo) | > 100 | > 100 | 58.6 | 96.4 | 40.5 | 47 | > 100 | > 100 | > 300 | > 300 | >3 | >5 | 200 | > 300 | 4.93 | >2
13 | Cc1ccc([C@@H]2C[C@@H]3Cc4cc(C)ccc4N2O3)cc1 (relative stereo) | 23.2 | 85.4 | 45.3 | 90 | 99 | > 100 | > 100 | > 100 | 208 | > 300 | 8.97 | 4.6 | 74 | 126 | 0.75 | >0.74
14 | Fc1ccc([C@@H]2C[C@@H]3Cc4ccccc4N2O3)cc1 (relative stereo) | > 100 | > 100 | > 100 | > 100 | > 100 | > 100 | > 100 | > 100 | > 300 | > 300 | >3 | >3 | 183 | > 300 | >1 | >1
15 | COc1cccc([C@@H]2C[C@@H]3Cc4ccccc4N2O3)c1 (relative stereo) | > 100 | > 100 | > 100 | > 100 | 54.7 | > 100 | > 100 | > 100 | > 300 | > 300 | >3 | >3 | > 300 | > 300 | >5 | >3
